Reference: ChEMBL document CHEMBL1123540, “Potential antitumor agents. 45. Synthesis, DNA-binding interaction, and biological activity of triacridine derivatives” (J Med Chem, 1986)
Values joined by “and” are separate entries in the source; they are usually repeats but may differ in a detail not shown here. Equal entries are not always repeated.

Key:
Nucleic Acid [1] = assay: Inhibitory concentration against ethidium bromide binding to DNA [poly(dG-dC)]; format: nucleic-acid assay
How it was run: (§1)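 C50 is the micromolar drug concentration displacing 50% of ethidium bromide already bound to DNA, read by fluorescence. It is used as a comparative measure of DNA binding.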

[2] = In vitro inhibition of Escherichia coli DNA-dependent RNA polymerase using both calf thymus and phage T7 DNA template
How it was run: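 E. coli RNA polymerase (0.65 μg) added to template DNA (2.5 μg; calf thymus or phage T7) plus drug. TCA-pyrophosphate precipitates counted by scintillation; IC50 from inhibition curves, mean of 2–4 determinations.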

Nucleic Acid [3] = assay: Inhibitory concentration against ethidium bromide binding to DNA [poly(dA-dT)]; format: nucleic-acid assay; how it was run: as §1
P388 [4] = assay: Optimal dose administered ip as a solution in 0.1 mL of 30% v/v ethanol-water after intraperitoneal inoculation of 10e6 P388 leukemia cells.; format: functional, Mus musculus
How it was run: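 P388 leukemia cells (10^6) inoculated ip. Drug given ip in 30% v/v ethanol-water on days 1, 5 and 9, in mg/kg per day. The optimal dose is the one giving the best increase in lifespan over untreated tumor-bearing controls; >20% counted significant.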

L1210 = assay: Concentration of compound required to inhibit growth of L1210 leukemia cells in culture by 50%; format: functional, cell-based; details: Mus musculus
How it was run: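 L1210 leukemia cells grown in culture with continuous drug exposure for 70 h; IC50 in nanomolar, drug concentration giving 50% growth inhibition.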

P388 [5] = assay: Percentage increase in life span (ILS) of compound treated tumor-bearing animals compared to tumor-bearing controls when treated at the optimal dose.; format: functional, Mus musculus
How it was run: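 P388 leukemia: 10^6 cells inoculated intraperitoneally; drug given i.p. in 30% v/v ethanol-water on days 1, 5 and 9. Dose is in mg/kg per day. ILS is the percent increase in lifespan over untreated tumor-bearing controls at the optimal dose. Values above 20% count as significant.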

Row | C50 (Nucleic Acid [1]) | IC50 [2] | C50 (Nucleic Acid [3]) | IC50 (L1210) | Structure (SMILES) | Optimal dose (P388 [4]) | ILS (P388 [5])
1 | 0.21 µM | 4.2 µM and 3.1 µM | 0.09 µM | 0.47 µM | NC(CC(=O)NCCCNc1c2ccccc2nc2ccccc12)CC(=O)NCCCNc1c2ccccc2nc2ccccc12 | – | –
2 | 0.33 µM | 4.9 µM and 4.7 µM | 0.22 µM | 0.25 µM | Cl.O=C(CCCC(=O)NCCCCCCNc1c2ccccc2nc2ccccc12)NCCCCCCNc1c2ccccc2nc2ccccc12 | 45 mg/kg/day | –
3 | 0.29 µM | 9.2 µM and 6.7 µM | 0.3 µM | 3.08 µM | Cl.O=C(CCCC(=O)NCCNc1c2ccccc2nc2ccccc12)NCCNc1c2ccccc2nc2ccccc12 | 30 mg/kg/day | –
4 | – | 7.5 µM and 6.2 µM | – | 0.35 µM | Cl.O=C(CCCC(=O)NCCCNc1c2ccccc2nc2ccccc12)NCCCNc1c2ccccc2nc2ccccc12 | 13.3 mg/kg/day | –

Further lines, the molecule ahead of its results:

Row | Structure (SMILES) | C50 (Nucleic Acid [1]) | IC50 [2] | C50 (Nucleic Acid [3]) | IC50 (L1210) | Optimal dose (P388 [4]) | ILS (P388 [5])
5 | Cl.O=C(CC(CC(=O)NCCCCCCCNc1c2ccccc2nc2ccccc12)Nc1c2ccccc2nc2ccccc12)NCCCCCCCNc1c2ccccc2nc2ccccc12 | 0.14 µM | 4.6 µM and 3.7 µM | 0.1 µM | 0.59 µM | 20 mg/kg/day | –
6 | Cl.O=C(CCCC(=O)NCCCCCCCNc1c2ccccc2nc2ccccc12)NCCCCCCCNc1c2ccccc2nc2ccccc12 | 0.23 µM | 6.2 µM and 4.5 µM | 0.15 µM | 0.96 µM | 30 mg/kg/day | –
7 | Cl.O=C(CCCC(=O)NCCCCNc1c2ccccc2nc2ccccc12)NCCCCNc1c2ccccc2nc2ccccc12 | 0.13 µM | 4.6 µM and 4.1 µM | 0.28 µM | 0.24 µM | 20 mg/kg/day | 30%
8 | Cl.O=C(CC(CC(=O)NCCCCCCNc1c2ccccc2nc2ccccc12)Nc1c2ccccc2nc2ccccc12)NCCCCCCNc1c2ccccc2nc2ccccc12 | 0.11 µM | 4.1 µM and 4 µM | 0.11 µM | 0.35 µM | 20 mg/kg/day | 21%
9 | Cl.O=C(CC(CC(=O)NCCNc1c2ccccc2nc2ccccc12)Nc1c2ccccc2nc2ccccc12)NCCNc1c2ccccc2nc2ccccc12 | 0.38 µM | 30.3 µM and 30 µM | 0.43 µM | 5.9 µM | 3.9 mg/kg/day | –
10 | Cl.O=C(CC(CC(=O)NCCCCCNc1c2ccccc2nc2ccccc12)Nc1c2ccccc2nc2ccccc12)NCCCCCNc1c2ccccc2nc2ccccc12 | 0.25 µM | 4.1 µM and 4.5 µM | 0.35 µM | 0.58 µM | 8.9 mg/kg/day | 21%
11 | Cl.O=C(CC(CC(=O)NCCCCNc1c2ccccc2nc2ccccc12)Nc1c2ccccc2nc2ccccc12)NCCCCNc1c2ccccc2nc2ccccc12 | 0.13 µM | 5.9 µM and 5.4 µM | 0.08 µM | 2.3 µM | 8.9 mg/kg/day | –
12 | Cl.O=C(CC(CC(=O)NCCCNc1c2ccccc2nc2ccccc12)Nc1c2ccccc2nc2ccccc12)NCCCNc1c2ccccc2nc2ccccc12 | 0.19 µM | 13.2 µM and 12.8 µM | 0.1 µM | 0.8 µM | 8.9 mg/kg/day | –
13 | Cl.O=C(CCCC(=O)NCCCCCNc1c2ccccc2nc2ccccc12)NCCCCCNc1c2ccccc2nc2ccccc12 | 0.24 µM | 5.2 µM and 4.2 µM | 0.28 µM | 0.17 µM | 20 mg/kg/day | 33%
